The record followed here is ChEMBL document CHEMBL2169822, “Discovery and optimization of 1,3,4-trisubstituted-pyrazolone derivatives as novel, potent, and nonsteroidal farnesoid X receptor (FXR) selective antagonists” (J Med Chem, 2012).

Molecules are shown by their SMILES. Calls of active or inactive are those of the source. The calls are words filed in the database; no cut-off is given here. A value given as a limit tells only on which side of the number the result lay.

Data set [1] has as its target T1, Peroxisome proliferator-activated receptor delta (Homo sapiens) (UniProt Q03181).
T1 sequence (whole entry): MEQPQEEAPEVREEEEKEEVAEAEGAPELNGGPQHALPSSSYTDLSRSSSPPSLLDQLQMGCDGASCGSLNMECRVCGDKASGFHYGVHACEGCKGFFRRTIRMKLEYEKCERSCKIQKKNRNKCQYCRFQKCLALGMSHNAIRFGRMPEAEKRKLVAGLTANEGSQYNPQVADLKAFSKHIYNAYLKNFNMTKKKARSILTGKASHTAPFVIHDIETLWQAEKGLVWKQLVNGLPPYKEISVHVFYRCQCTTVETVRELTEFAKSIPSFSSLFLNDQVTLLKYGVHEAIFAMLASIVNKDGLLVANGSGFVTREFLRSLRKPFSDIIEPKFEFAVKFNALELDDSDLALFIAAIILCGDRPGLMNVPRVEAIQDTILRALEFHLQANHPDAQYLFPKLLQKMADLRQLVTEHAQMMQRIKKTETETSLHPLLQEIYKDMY
Briefly: Antagonist activity at recombinant PPARdelta LBD expressed in HEK293T cells co-expressing GAL4 DBD assessed as inhibition of GW1516-induced transactivation at 20 uM by luciferase reporter gene assay. In kind it is functional, cell-based. Particulars: HEK-293T. In a few lines: (§1)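 One-hybrid assay in HEK293T cells cotransfected with a Gal4 DBD–NR-LBD fusion (RXRα, LXRα, GR, PR, PPARδ or PPARγ) plus UAS-TK-Luc reporter. Compound was 20 μM, given alone or with agonist: 9cRA 0.1 μM (RXRα), TO901317 0.5 μM (LXRα), dexamethasone 50 nM (GR), progesterone 100 nM (PR), GW1516 10 μM (PPARδ), rosiglitazone 10 μM (PPARγ). Luciferase read-out; three independent experiments.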
For orientation: In a reporter assay the amount or activity of a reporter protein is the signal.

The target of data set [2] is T2, Bile acid receptor (Homo sapiens) (UniProt Q96RI1).
T2 sequence (whole entry): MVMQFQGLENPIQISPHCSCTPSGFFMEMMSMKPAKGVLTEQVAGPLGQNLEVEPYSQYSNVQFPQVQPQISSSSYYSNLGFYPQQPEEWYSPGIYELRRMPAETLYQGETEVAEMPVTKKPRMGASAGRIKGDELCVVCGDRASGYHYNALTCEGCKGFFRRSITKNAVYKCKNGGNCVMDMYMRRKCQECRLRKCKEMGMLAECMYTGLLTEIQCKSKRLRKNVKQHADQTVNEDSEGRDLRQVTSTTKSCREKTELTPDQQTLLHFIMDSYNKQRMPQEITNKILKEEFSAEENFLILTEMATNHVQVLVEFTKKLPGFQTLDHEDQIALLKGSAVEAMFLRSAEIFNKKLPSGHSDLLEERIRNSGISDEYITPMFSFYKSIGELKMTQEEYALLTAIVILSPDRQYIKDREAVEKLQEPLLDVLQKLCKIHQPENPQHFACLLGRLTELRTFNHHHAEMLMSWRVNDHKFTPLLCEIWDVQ
Briefly: Antagonist activity at human FXR in human HepG2 cells assessed as inhibition of CDCA induced BSEP gene expression at 5 to 40 uM after 24 hrs by RT-PCR analysis. In kind it is functional, cell-based. In a few lines:
(§2)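 HepG2 cells in 6-well plates were treated with varied concentrations of compound, with or without 100 μM CDCA, for 24 h. Total RNA was taken with TRIzol and cDNA made by reverse transcription. Cyp7A1, SHP, BSEP and SREBP1c mRNA were measured by quantitative RT-PCR and normalized to β-actin. Three independent experiments.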

Data set [3] is described as follows: Oral bioavailability in Sprague-Dawley rat at 50 mg/kg by LC-MS/MS analysis. Particulars: in vivo. It counts as ADME, organism-based.
The subject of data set [4] is Mus musculus. Briefly: Reduction of serum triglyceride level in cholesterol-fed C57BL/6 mouse at 100 mg/kg, po after 10 days. The arrangement: scale not given: the % may be the effect or the level left. It counts as functional. In a few lines: (§3)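 Male C57BL/6 mice, 8–12 weeks old, were randomized into five groups of nine. Control mice had ground chow; the other groups had chow with 2% cholesterol. Compound (50 or 100 mg/kg) or reference (100 mg/kg) was suspended in 0.5% CMC-Na and given by oral gavage; control and vehicle mice got 0.5% CMC-Na. Serum and hepatic triglyceride and total cholesterol were measured.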

The subject of data set [5] is Mus musculus. Briefly: Reduction of hepatic cholesterol level in cholesterol-fed C57BL/6 mouse administered orally after 10 days. It counts as functional, organism-based. An outline of the steps: as §3
Data set [6] has as its target T2, Bile acid receptor (Homo sapiens). The experiment in a line: Antagonist activity at human FXR in human HepG2 cells assessed as inhibition of CDCA induced SHP gene expression at 5 to 40 uM after 24 hrs by RT-PCR analysis. In kind it is functional, cell-based. In a few lines:
as §2

Data set [7] has the same target. The experiment in a line: Antagonist activity at human FXR in human HepG2 cells assessed as reduction in triglyceride level at 10 uM after 24 hrs. It counts as functional, cell-based. In a few lines:
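HepG2 cells were serum-starved overnight in FBS-free DMEM, then given DMSO or compound for 24 h in serum-free DMEM. Cells were lysed in RIPA buffer, sonicated on ice and centrifuged at 12000 rpm, 4 °C. Triglyceride and total cholesterol in the cleared lysate were measured by kits, with total protein by BCA. At least three experiments.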

Data set [8] concerns the target T1, Peroxisome proliferator-activated receptor delta (Homo sapiens). Briefly: Agonist activity at recombinant PPARdelta LBD expressed in HEK293T cells co-expressing GAL4 DBD at 20 uM by transactivation assay. The following applies: HEK-293T. In kind it is functional, cell-based. In a few lines: as §1
The subject of data set [9] is Mus musculus. The experiment in a line: Reduction of hepatic triglyceride level in cholesterol-fed C57BL/6 mouse administered orally after 10 days. In kind it is functional, organism-based. An outline of the steps:
as §3

For `COc1cc(/C=C2\C(=O)N(c3cccc([N+](=O)[O-])c3)N=C2c2ccccc2)ccc1O`, in data set [1], the inhibition (usually the change of the read-out against control, counted positive when it falls) was “inactive”. The inhibition entry in data set [2] and in data set [6] was “Active” in each case. Also, the bioavailability (usually dose-corrected exposure relative to a reference, in per cent) in data set [3] is less than 5%. Also, the Activity is 60.3% in [4], “Dose-dependent effect” in data set [5] and “Dose-dependent effect” in data set [9]. Moreover, in data set [7], the inhibition came to 35.2%. The result in data set [8] was inactive.
